Results: ChEMBL document CHEMBL4350961, “Discovery of Pyrrolo[3,2- d]pyrimidin-4-one Derivatives as a New Class of Potent and Cell-Active Inhibitors of P300/CBP-Associated Factor Bromodomain” (J Med Chem, 2019)
The source made the active and inactive calls. The rule behind the calls is not given here.

Assays:
[1] = target: Aurora kinase B (Homo sapiens) (UniProt Q96GD4); experiment: Inhibition of recombinant full-length human AURKB at 10 uM using AKRRRLSSLRA as substrate measured after 40 mins in presence of [gamma33P]ATP by scintillation counting method
Homo sapiens [2] = organism: Homo sapiens; experiment: Inhibition of recombinant full-length human AURKA I31F mutant at 10 uM using LRRASLG as substrate measured after 40 mins in presence of [gamma33P]ATP by scintillation counting method
[3] = target: Tau-tubulin kinase 2 (Homo sapiens) (UniProt Q6IQ55); experiment: Inhibition of human TTBK2 (1 to 331 residues) using Casein as substrate measured after 40 mins in presence of [gamma33P]ATP by scintillation counting method
Sequence of Tau-tubulin kinase 2 (Homo sapiens) (Q6IQ55 whole entry, the tested form may be a part): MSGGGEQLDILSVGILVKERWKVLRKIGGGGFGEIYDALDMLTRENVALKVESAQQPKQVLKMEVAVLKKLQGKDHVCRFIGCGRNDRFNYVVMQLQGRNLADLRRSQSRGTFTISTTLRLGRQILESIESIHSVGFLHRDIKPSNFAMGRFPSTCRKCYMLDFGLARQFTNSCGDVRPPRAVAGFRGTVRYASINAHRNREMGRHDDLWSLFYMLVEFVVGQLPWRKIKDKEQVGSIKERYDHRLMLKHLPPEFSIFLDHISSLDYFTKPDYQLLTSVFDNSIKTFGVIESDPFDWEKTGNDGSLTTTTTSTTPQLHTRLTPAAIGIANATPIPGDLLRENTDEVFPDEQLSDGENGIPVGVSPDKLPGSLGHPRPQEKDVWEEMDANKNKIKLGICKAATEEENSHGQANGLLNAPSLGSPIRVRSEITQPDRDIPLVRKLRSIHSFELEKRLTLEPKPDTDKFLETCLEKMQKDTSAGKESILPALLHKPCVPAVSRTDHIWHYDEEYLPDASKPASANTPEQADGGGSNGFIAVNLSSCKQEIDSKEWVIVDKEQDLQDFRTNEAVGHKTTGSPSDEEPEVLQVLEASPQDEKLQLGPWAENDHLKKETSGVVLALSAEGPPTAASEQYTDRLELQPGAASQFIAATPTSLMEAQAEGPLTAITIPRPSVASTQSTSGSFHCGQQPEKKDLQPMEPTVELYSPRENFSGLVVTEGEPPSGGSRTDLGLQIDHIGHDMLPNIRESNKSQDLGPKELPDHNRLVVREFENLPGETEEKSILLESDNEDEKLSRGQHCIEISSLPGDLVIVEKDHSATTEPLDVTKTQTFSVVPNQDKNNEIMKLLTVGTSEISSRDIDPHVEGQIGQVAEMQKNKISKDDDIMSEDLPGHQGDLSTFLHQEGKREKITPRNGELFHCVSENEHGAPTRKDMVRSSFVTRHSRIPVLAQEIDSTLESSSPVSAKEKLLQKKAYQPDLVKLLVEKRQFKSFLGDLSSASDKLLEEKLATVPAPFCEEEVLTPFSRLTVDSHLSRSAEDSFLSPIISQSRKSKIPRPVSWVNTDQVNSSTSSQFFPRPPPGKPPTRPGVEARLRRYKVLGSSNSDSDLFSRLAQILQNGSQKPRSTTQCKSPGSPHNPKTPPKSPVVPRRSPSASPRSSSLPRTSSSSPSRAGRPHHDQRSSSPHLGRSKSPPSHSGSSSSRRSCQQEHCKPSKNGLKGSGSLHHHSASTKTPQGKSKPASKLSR

[4] = target: Transcription initiation factor TFIID subunit 1 (Homo sapiens) (UniProt P21675); experiment: Binding affinity to human N-terminal His-tagged TAF1 bromodomain1 assessed as change in melting temperature at 10 uM by SYPRO orange dye-based fluorescence assay
Procedure, shortened: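 Thermal shift with His-tagged human bromodomain at 2 μM final in 10 mM HEPES pH 7.5, 500 mM NaCl. Compound at 10 μM final with 0.1% DMSO; SYPRO Orange at 1:1000. Equilibrated 3 min at 25 °C, then heated from 25 to 95 °C at 1 °C/min. Melting temperature shift taken from fluorescence; at least duplicate.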

[5] = tested on: Tyrosine-protein kinase ABL1 (Homo sapiens), P00519 [Q252H]; experiment: Inhibition of recombinant human ABL Q252H mutant (27 to end residues) at 10 uM using EAIYAAPFAKKK as substrate measured after 40 mins in presence of [gamma33P]ATP by scintillation counting method
[6] = target: Serine/threonine-protein kinase MAK (Homo sapiens) (UniProt P20794); experiment: Inhibition of recombinant full-length human MAK at 10 uM using RRRFRPASPLRGPPK as substrate measured after 120 mins in presence of [gamma33P]ATP by scintillation counting method
Sequence of Serine/threonine-protein kinase MAK (Homo sapiens) (P20794 whole entry, the tested form may be a part): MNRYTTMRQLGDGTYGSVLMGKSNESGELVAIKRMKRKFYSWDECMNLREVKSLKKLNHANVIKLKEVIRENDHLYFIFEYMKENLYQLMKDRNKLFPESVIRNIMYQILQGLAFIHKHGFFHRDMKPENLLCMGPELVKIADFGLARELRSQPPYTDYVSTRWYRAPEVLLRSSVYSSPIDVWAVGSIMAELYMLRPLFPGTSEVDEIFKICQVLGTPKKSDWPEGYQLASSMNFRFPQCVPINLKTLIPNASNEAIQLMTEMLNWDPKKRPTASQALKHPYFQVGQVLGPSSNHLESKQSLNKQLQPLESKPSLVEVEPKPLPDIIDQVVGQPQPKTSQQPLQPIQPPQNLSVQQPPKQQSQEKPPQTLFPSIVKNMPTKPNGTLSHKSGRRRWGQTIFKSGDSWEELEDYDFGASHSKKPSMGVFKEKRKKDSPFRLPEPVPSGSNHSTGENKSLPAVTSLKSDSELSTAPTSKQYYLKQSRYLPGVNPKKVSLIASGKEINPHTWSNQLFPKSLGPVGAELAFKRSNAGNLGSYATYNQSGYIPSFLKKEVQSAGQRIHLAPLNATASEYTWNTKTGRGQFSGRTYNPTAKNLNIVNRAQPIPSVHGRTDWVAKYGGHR

[7] = tested on: Serine/threonine-protein kinase TAO3 (Homo sapiens), Q9H2K8 [UNDEFINED MUTATION]; experiment: Inhibition of human TAO3 (1 to 411 residues) using myelin basic protein as substrate measured after 40 mins in presence of [gamma33P]ATP by scintillation counting method
[8] = target: Death-associated protein kinase 1 (Homo sapiens) (UniProt P53355); experiment: Inhibition of recombinant human DAPK1 (1 to 296 residues) at 10 uM using KKLNRTLSFAEPG as substrate measured after 40 mins in presence of [gamma33P]ATP by scintillation counting method
Sequence of Death-associated protein kinase 1 (Homo sapiens) (P53355 whole entry, looked up, the tested form may be a part): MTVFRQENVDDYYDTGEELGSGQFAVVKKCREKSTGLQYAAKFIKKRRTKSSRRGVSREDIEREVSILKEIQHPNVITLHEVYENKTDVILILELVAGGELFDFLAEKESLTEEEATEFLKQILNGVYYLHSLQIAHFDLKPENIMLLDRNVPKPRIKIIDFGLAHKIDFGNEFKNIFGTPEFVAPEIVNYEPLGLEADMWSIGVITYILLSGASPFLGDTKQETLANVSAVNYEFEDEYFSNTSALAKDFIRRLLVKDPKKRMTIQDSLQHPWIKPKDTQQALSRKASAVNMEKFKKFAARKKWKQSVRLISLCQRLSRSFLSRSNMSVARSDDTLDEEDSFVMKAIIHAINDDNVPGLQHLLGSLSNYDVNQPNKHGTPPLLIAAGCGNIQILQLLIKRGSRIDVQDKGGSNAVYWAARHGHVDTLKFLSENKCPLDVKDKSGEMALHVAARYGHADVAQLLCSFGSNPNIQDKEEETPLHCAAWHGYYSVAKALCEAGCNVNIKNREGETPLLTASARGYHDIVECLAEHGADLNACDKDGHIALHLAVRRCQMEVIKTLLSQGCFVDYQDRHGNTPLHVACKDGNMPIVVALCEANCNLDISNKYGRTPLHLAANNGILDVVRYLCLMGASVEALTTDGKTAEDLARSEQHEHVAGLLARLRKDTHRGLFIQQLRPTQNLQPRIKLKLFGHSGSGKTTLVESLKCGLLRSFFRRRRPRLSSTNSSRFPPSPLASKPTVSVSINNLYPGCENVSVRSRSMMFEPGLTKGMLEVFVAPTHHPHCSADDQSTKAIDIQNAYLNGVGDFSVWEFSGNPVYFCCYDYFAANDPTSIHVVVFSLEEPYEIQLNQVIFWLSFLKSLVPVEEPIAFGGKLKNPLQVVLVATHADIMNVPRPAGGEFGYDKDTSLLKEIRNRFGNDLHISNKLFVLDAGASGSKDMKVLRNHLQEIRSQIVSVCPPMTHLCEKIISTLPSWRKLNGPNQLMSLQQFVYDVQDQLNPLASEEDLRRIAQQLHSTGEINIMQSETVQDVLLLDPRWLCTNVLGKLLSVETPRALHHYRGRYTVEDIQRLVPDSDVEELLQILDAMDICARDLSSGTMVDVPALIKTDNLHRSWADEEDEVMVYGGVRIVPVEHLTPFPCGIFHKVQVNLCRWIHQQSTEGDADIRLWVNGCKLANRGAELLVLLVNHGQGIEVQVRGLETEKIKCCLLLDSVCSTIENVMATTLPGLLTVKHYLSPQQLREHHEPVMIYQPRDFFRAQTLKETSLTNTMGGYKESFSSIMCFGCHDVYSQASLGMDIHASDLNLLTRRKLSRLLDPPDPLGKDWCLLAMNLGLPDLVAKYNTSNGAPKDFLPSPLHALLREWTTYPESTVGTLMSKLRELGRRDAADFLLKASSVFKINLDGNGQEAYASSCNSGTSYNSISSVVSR

[9] = tested on: Angiopoietin-1 receptor (Homo sapiens), Q02763 [Q939H,Q940H,Y897S]; experiment: Inhibition of human Tie2 Q939H/Q940H/Y897S mutant (771 to end residues) using EFPIYDFLPAKKK as substrate measured after 40 mins in presence of [gamma33P]ATP by scintillation counting method
Homo sapiens [10] = organism: Homo sapiens; experiment: Inhibition of recombinant human Plk4 S34T mutant (1 to 273 residues) at 10 uM using casein as substrate measured after 40 mins in presence of [gamma33P]ATP by scintillation counting method
[11] = target: Casein kinase I isoform delta (Homo sapiens) (UniProt P48730); experiment: Inhibition of recombinant human CK1delta (1 to 294 residues) at 10 uM using KRRRALS(p)VASLPGL as substrate measured after 40 mins in presence of [gamma33P]ATP by scintillation counting method
[12] = target: Histone acetyltransferase KAT2A (Homo sapiens, UniProt Q92830); experiment: Binding affinity to human N-terminal His-tagged GCN5 by isothermal titration calorimetry
[13] = target: Serine/threonine-protein kinase TBK1 (Homo sapiens) (UniProt Q9UHD2); experiment: Inhibition of recombinant full-length human TBK1 at 10 uM using KRRRALS(p)VASLPGL as substrate measured after 40 mins in presence of [gamma33P]ATP by scintillation counting method
Sequence of Serine/threonine-protein kinase TBK1 (Homo sapiens) (Q9UHD2 whole entry): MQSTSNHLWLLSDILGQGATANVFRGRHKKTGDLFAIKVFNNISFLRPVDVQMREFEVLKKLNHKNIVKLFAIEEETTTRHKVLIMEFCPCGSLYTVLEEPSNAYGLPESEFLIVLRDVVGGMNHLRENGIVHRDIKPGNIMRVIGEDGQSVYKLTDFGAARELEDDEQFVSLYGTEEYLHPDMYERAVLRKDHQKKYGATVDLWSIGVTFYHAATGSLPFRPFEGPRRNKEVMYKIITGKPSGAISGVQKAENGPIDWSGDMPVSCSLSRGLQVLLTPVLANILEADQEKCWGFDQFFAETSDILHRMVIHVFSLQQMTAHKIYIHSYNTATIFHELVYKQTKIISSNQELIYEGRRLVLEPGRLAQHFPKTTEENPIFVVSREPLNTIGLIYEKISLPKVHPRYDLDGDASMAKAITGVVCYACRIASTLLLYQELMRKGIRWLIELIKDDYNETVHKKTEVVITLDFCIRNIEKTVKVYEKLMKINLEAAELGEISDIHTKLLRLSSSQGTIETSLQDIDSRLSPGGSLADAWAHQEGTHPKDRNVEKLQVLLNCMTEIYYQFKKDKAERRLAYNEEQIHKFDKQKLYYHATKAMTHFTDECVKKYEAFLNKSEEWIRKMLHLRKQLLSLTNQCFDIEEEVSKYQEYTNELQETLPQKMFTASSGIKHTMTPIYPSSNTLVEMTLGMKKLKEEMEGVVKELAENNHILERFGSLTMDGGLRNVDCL

[14] = target: Serine/threonine-protein kinase VRK1 (Homo sapiens) (UniProt Q99986); experiment: Inhibition of human VRK1 at 10 uM by radiometric method
Sequence of Serine/threonine-protein kinase VRK1 (Homo sapiens) (Q99986 whole entry): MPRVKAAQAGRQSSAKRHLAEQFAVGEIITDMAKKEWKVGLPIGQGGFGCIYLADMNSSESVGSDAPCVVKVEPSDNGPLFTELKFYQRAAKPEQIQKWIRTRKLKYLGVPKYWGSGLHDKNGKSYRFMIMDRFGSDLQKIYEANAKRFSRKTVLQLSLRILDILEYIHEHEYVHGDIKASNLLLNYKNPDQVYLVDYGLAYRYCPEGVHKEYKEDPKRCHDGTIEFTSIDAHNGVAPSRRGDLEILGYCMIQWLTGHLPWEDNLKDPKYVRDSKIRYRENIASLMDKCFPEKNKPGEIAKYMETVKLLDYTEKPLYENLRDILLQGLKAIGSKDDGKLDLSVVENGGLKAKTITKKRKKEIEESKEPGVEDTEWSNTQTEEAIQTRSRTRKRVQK

[15] = target: Serine/threonine-protein kinase BRSK1 (Homo sapiens) (UniProt Q8TDC3); experiment: Inhibition of recombinant human BrSK1 (2 to end residues) at 10 uM using KKKVSRSGLYRSPSMPENLNRPR as substrate measured after 120 mins in presence of [gamma33P]ATP by scintillation counting method
[16] = target: Cyclin-dependent kinase-like 2 (Homo sapiens) (UniProt Q92772); experiment: Inhibition of human CDKL2 at 10 uM by radiometric method
Procedure, shortened: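 Kinase panel of 422 kinases screened by Eurofins KinaseProfiler at a single test-compound concentration of 10 µM.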

[17] = target: Mitogen-activated protein kinase kinase kinase 7 (Homo sapiens) (UniProt O43318); experiment: Inhibition of human TAK1 (1 to 303 residues) using casein as substrate measured after 40 mins in presence of [gamma33P]ATP by scintillation counting method
Sequence of Mitogen-activated protein kinase kinase kinase 7 (Homo sapiens) (O43318 whole entry, the tested form may be a part): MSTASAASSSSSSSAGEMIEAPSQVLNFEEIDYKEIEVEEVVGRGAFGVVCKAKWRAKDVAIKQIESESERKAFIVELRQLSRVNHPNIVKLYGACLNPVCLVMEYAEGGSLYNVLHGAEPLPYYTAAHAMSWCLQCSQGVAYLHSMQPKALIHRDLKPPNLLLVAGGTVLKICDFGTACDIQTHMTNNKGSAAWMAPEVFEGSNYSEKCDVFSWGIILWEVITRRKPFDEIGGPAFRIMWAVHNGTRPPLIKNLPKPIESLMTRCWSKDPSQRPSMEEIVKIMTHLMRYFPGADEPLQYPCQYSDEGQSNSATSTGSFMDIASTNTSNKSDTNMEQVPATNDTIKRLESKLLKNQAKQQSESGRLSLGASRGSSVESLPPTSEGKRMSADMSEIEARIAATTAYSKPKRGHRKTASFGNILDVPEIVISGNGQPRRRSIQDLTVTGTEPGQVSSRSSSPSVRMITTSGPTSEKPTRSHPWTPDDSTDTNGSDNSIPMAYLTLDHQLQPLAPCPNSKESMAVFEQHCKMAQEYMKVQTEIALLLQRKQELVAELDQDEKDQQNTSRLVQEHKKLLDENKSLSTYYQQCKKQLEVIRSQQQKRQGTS

With `CN1C[C@H](Nc2nc3cc[nH]c3c(=O)n2C)C[C@H](c2ccc3c(c2)OCCO3)C1` the inhibition [1] was “inactive”, the inhibition (Homo sapiens [2]) was “inactive” and the inhibition [3] was “inactive”. For the same compound, the ΔTm [4] was 0.2 °C, the inhibition [5] was “inactive” and the inhibition [6] was “inactive”. The inhibition [7] was “inactive”, the inhibition [8] was “inactive” and the inhibition [9] was “inactive”. The inhibition (Homo sapiens [10]) was “inactive”, the inhibition [11] was “inactive” and the Kd [12] was 105 nM. The inhibition [13] was “inactive”, the inhibition [14] was “inactive” and the inhibition [15] was “inactive”. For the same compound, the inhibition [16] was “inactive” and the inhibition [17] was “inactive”.
